Measurements reported in ChEMBL document CHEMBL1150591, “Structure and absolute stereochemistry of hectochlorin, a potent stimulator of actin assembly” (J Nat Prod, 2002).
Calls of active or inactive are those of the source. The calls are words filed in the database; no cut-off is given here.

Experiments:
[1] = test system: PtK2; assay: Effect on actin cytoskeleton in rat kangaroo PtK2 cells assessed as increase in binucleated cells at 0.3 to 3 uM after 24 hrs by immunofluorescence analysis; assay type: functional, cell-based; conditions: Potorous tridactylus
In short: (§1)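 PtK2 cells were treated 24 h at 37 °C, then stained with FITC-anti-β-actin antibody (clone Ac-15) and DAPI. Cells were viewed under a 40× oil objective. FITC-phalloidin staining was also used.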

[2] = test system: PtK2; assay: Effect on actin cytoskeleton in rat kangaroo PtK2 cells assessed as increase in binucleated cells at 1 to 10 uM after 24 hrs by immunofluorescence analysis; assay type: functional, cell-based; conditions: Potorous tridactylus; in short: as §1
[3] = test system: PtK2; assay: Effect on actin cytoskeleton in rat kangaroo PtK2 cells assessed as reorganization and hypernucleation of actin assembly at 0.03 uM after 24 hrs by immunofluorescence analysis; assay type: functional, cell-based; conditions: Potorous tridactylus; in short: as §1
[4] = test system: PtK2; assay: Effect on actin cytoskeleton in rat kangaroo PtK2 cells assessed as retracted cytoplasm and spiky appearance at 3 uM after 24 hrs by immunofluorescence analysis; assay type: functional, cell-based; conditions: Potorous tridactylus; in short: as §1
[5] = organism: Oryctolagus cuniculus; assay: Stimulation of rabbit muscle actin polymerization assessed as light scattering at 10 to 50 uM by fluorimetry; conditions: Muscle tissue
In short: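 90° light scattering at 400 nm, 22 °C. Background read for 3 min, then drug in DMSO added, mixed, and followed about 15 min. PIB (2.5 M KCl, 100 mM MgCl2, 50 mM ATP) used as reference inducer.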

[6] = Displacement of FITC-phalloidin from rabbit muscle actin polymer after 1 hr by fluorescence analysis; assay type: tissue-based, Oryctolagus cuniculus, Muscle tissue
In short: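 Rabbit muscle actin and FITC-phalloidin were incubated 1 h at 22 °C in monomer buffer with 2 µL PIB per 100 µL. Drugs in DMSO were added for another 1 h at 22 °C, then the mixture was centrifuged and supernatant fluorescence read. EC50 is the concentration giving 50% of the maximal phalloidin-induced increase.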

[7] = test system: CA46; assay: Antiproliferative activity against human CA46 cells after 24 hrs; assay type: functional, cell-based; conditions: CA46, 24 h
In short: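 CA46 Burkitt lymphoma cells are a suspension line. They were grown 24 h at 37 °C with drug, and cell number was the read-out. IC50 is the concentration giving 50% growth inhibition.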

[8] = Antiproliferative activity against rat kangaroo PtK2 cells after 48 hrs; assay type: cell-based; conditions: Potorous tridactylus, PtK2, 48 h
In short: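 PtK2 kidney cells (Potorous tridactylis) are an attached line. They were exposed to drug for 48 h, and cell protein was the read-out of growth. IC50 was taken from the concentration response.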

[9] = test system: CA46; assay: Cell cycle arrest in human CA46 cells assessed as accumulation at G2/M phase at 0.2 uM after 24 hrs using propidium iodide labeling by flow cytometry; assay type: functional
[10] = test system: CA46; assay: Ratio of IC50 for rat kangaroo Ptk2 cells to IC50 for human CA46 cells
[11] = test system: PtK2; assay: Effect on actin cytoskeleton in rat kangaroo PtK2 cells assessed as thickening in microfilament at 0.3 uM after 24 hrs by immunofluorescence analysis relative to untreated control; assay type: functional, cell-based; conditions: Potorous tridactylus; in short: as §1
[12] = test system: PtK2; assay: Effect on actin cytoskeleton in rat kangaroo PtK2 cells assessed as thickening in microfilament at 1.0 uM after 24 hrs by immunofluorescence analysis relative to untreated control; assay type: functional, cell-based; conditions: Potorous tridactylus; in short: as §1
[13] = test system: PtK2; assay: Effect on actin cytoskeleton in rat kangaroo PtK2 cells assessed as hairy appearance at 3 uM after 24 hrs by immunofluorescence analysis; assay type: functional, cell-based; conditions: Potorous tridactylus; in short: as §1
[14] = test system: PtK2; assay: Effect on actin cytoskeleton in rat kangaroo PtK2 cells assessed as hairy appearance at 10 uM after 24 hrs by immunofluorescence analysis; assay type: functional, cell-based; conditions: Potorous tridactylus; in short: as §1
[15] = Stimulation of rabbit muscle actin polymerization by centrifugation assay; assay type: tissue-based, Oryctolagus cuniculus, Muscle tissue
In short: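 Purified rabbit muscle actin with drug under nonpolymerizing conditions (no exogenous K+). Polymer was separated by centrifugation and supernatant protein measured. EC50 is the concentration reducing supernatant protein by 50% compared with a drug-free control. Three independent experiments were averaged. Total incubation plus processing time was 2.5 h.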

[16] = organism: Oryctolagus cuniculus; assay: Stimulation of rabbit muscle actin polymerization by electron microscopy; conditions: Muscle tissue
In short: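 Samples of purified rabbit muscle actin with drug were examined by electron microscopy for filaments, in parallel with K+-induced controls. Low-speed centrifugation (20000g, 30 min, 22 °C) was used to test for bundled polymer.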

[17] = organism: Oryctolagus cuniculus; assay: Displacement of FITC-phalloidin from rabbit muscle actin polymer pretreated prior to FITC-phalloidin addition by fluorescence analysis; conditions: Muscle tissue
[18] = Antiproliferative activity against human NCI60 cells; assay type: functional
[19] = test system: Candida albicans; assay: Antimicrobial activity against Candida albicans ATCC 14053 at 100 ug/disk by standard paper sensitivity disk-agar plate method; assay type: functional; conditions: read-out: IZ
In short: (§2)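 Agar disk diffusion with paper disks 6 mm in diameter, dose per disk as in line.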

[20] = test system: Candida albicans; assay: Antimicrobial activity against Candida albicans ATCC 14053 at 10 ug/disk by standard paper sensitivity disk-agar plate method; assay type: functional; conditions: read-out: IZ; in short: as §2
[21] = test system: Pseudomonas aeruginosa; assay: Antimicrobial activity against Pseudomonas aeruginosa ATCC 10145 by standard paper sensitivity disk-agar plate method; assay type: functional, organism-based
In short: (§3)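 Paper disks of 6 mm diameter placed on seeded agar plates; activity assessed by standard disk-agar sensitivity method.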

[22] = test system: Escherichia coli; assay: Antimicrobial activity against Escherichia coli ATCC 1775 by standard paper sensitivity disk-agar plate method; assay type: functional, organism-based; in short: as §3
[23] = test system: Salmonella enterica subsp. enterica; assay: Antimicrobial activity against Salmonella choleraesuis subsp. choleraesuis ATCC 14028 by standard paper sensitivity disk-agar plate method; assay type: functional, organism-based; in short: as §3
[24] = test system: Bacillus subtilis; assay: Antimicrobial activity against Bacillus subtilis ATCC 6051 by standard paper sensitivity disk-agar plate method; assay type: functional, organism-based
In short: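 Paper disk on agar, disk diameter 6 mm.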

[25] = test system: Staphylococcus aureus; assay: Antimicrobial activity against Staphylococcus aureus ATCC 12600 by standard paper sensitivity disk-agar plate method; assay type: functional, organism-based; in short: as §3
[26] = test system: CA46; assay: Cell cycle arrest in human CA46 cells assessed as accumulation at G2/M phase at 1.0 uM after 24 hrs using propidium iodide labeling by flow cytometry; assay type: functional
In short: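 CA46 human Burkitt lymphoma cells were treated with the drug for 24 h. Cellular DNA content was then labelled with propidium iodide and measured by flow cytometry. The read-out was the percentage of cells in G2/M phase, compared against an untreated control.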

Structure (SMILES) | Activity [1] | Activity [2] | Activity [5] | EC50 [6] [nM] | IC50 [7] [nM] | IC50 [8] [nM] | Activity [11] | Activity [12] | Activity [13] | Activity [14] | EC50 [15] [nM] | further results
C/C1=C\[C@H](C)C[C@H](C)OC(=O)C[C@H](c2ccc(O)cc2)NC(=O)[C@@H](Cc2c(Br)[nH]c3ccccc23)N(C)C(=O)[C@H](C)NC(=O)[C@@H](C)C1 [JASPAMIDE] | Active | Active | Active | 6500 | 30 | 300 | – | – | – | – | – | Activity [3]: Active; Activity [4]: Active
CC(=O)O[C@@H]1c2nc(cs2)C(=O)O[C@@H](CCCC(C)(Cl)Cl)[C@H](C)C(=O)O[C@@H](C(C)(C)O)c2nc(cs2)C(=O)OC1(C)C [HECTOCHLORIN] | Active | Active | Active | > 60000 | 20 | 300 | Active | Active | Active | Active | 20000 | Activity [9]: 37%; Ratio IC50 [10]: 10; Activity [16]: inactive; Activity [17]: inactive; GI50 [18]: 5100 nM; zone of inhibition at 100 µg/disc [19]: 16 mm; zone of inhibition at 10 µg/disc [20]: 11 mm; Activity [21]: inactive; Activity [22]: inactive; Activity [23]: inactive; Activity [24]: inactive; Activity [25]: inactive
CC(C)[C@@H]1NC(=O)CNC(=O)[C@@H]2CSC(=N2)[C@H](C(C)(C)O)OC(=O)C(C)(C)[C@H](CCCC(C)(Cl)Cl)OC(=O)c2csc1n2 [LYNGBYABELLIN B] | Active | Active | – | – | 100 | 1000 | Active | Active | Active | Active | > 50000 | Activity [26]: 28%
